Data taken from paper PMC7113734 (Antiviral Research, 2016).
Like-named read-outs stand apart in the source and are kept apart here.

Experiments:
[1] = Pharmacokinetics in rats; assay type: in vivo; conditions: male, Sprague-Dawley, rat, plasma
Method in brief: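 Male Sprague-Dawley rats, n = 3 per route. Prodrug given as IV bolus (50 mg/kg, 12.5 mg/mL in 5% DMSO/50% PEG300 in saline) or PO (1000 mg/kg, […] in 2% CMC suspension). Blood sampled over 24 h into sodium fluoride plus citric acid, kept on wet ice <10 min, then centrifuged at 4 °C. Plasma stored at −80 °C; prodrug and active metabolite quantified by UPLC-MS/MS (prodrug LLOQ 0.10 ng/mL).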

[2] = system: HIV attachment to HeLa-CD4-LTR-β-gal cells; test: Attachment inhibition assay; assay type: cell-based, HIV-1; conditions: Human immunodeficiency virus 1, read-out: Attachment inhibition EC50 ± SD
[3] = system: HIV-1IIIB; test: Drug-resistant virus selection by serial dose escalation; assay type: cell-based; conditions: fourteen passages, CEM-SS cells
[4] = target: HIV-1 integrase (Human immunodeficiency virus type 1 group M subtype B, UniProt P04585); test: HIV-1 integrase inhibition assay; assay type: biochemical
[5] = system: drug resistant clinical HIV isolates; test: Antiviral activity against drug-resistant HIV-1 in PBMCs; assay type: cell-based; conditions: Human immunodeficiency virus 1, PBMC
[6] = system: HL2/3 cells expressing HIV-1 gp120 and gp41 fusing with HeLa-CD4-LTR-β-gal cells; test: Fusion inhibition assay; assay type: cell-based; conditions: Human immunodeficiency virus 1, HL2/3, read-out: Fusion inhibition EC50 ± SD
Method in brief: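 HeLa-CD4-LTR-β-Gal cells incubated with test compound for 1 h at 37°C/5% CO2, then co-cultured 48 h with HL2/3 cells. Cells lysed and β-galactosidase expression measured by chemiluminescent Gal-Screen.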

[7] = system: cytochrome P450 enzymes; test: Inhibition of cytochrome P450 enzymes; assay type: in vitro ADME
[8] = system: HIV-1IIIB; test: Antiviral activity with added serum proteins in CEM-SS cells; assay type: cell-based
[9] = system: HIVIIIB; test: Cell-to-cell virus transmission assay in CEM-SS cells; assay type: cell-based, HIV-1
[10] = target: HIV-1 protease (Human immunodeficiency virus type 1 group M subtype B, UniProt P04585); test: HIV-1 protease inhibition assay; assay type: biochemical
[11] = in vitro; conditions: human, CC50 (cytotoxic concentration), fresh human PBMCs
[12] = system: drug-resistant HIV-1 strains; test: Antiviral activity against drug-resistant HIV-1 strains in MT-4; assay type: cell-based; conditions: MT-4
[13] = system: clinical HIV-1 subtype B virus 92US723; test: Antiviral activity with added serum proteins in fresh human PBMCs; assay type: cell-based; conditions: 50% human serum, AAGP or HSA vs medium only
[14] = system: MT-4 cells; test: Toxicity to MT-4 cells; assay type: cell-based; conditions: all assays
[15] = target: wild type HIV-1 RT (Human immunodeficiency virus type 1 group M subtype B, UniProt P04585); test: Biochemical RT inhibition assay
[16] = system: IIIB strain of HIV-1 in CEM-SS cells; test: Combination drug interaction evaluation; assay type: cell-based
Method in brief: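 CEM-SS cells infected with HIV-1 IIIB; inhibition of cytopathic effect measured for the test compound in two-drug combinations with known anti-HIV agents. Efficacy and toxicity analysed by Prichard–Shipman MacSynergy II. Expected additive inhibition computed from each agent's single-agent dose–response; inhibition above expected at each concentration calculated at 95%, 99% and 99.9% confidence. −99 to −51 μM2% scored antagonistic; <−100 highly antagonistic.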

[17] = system: HIV strain 92US727; test: Cell-to-cell virus transmission assay in fresh human PBMCs; assay type: cell-based, HIV-1
Method in brief: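 HIV-infected fresh human PBMCs treated 3 days with six concentrations of test compound. Passaged every 3 days for three passages at fixed compound concentration; 80% of culture volume replaced with fresh compound-containing medium and uninfected cells. Cell-free supernatants collected on sub-culture days for RT activity and extracellular p24 antigen. TCID50 per passage by endpoint dilution.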

[18] = target: hERG (Homo sapiens, UniProt Q12809); test: Standard hERG test for cardiotoxicity
hERG, sequence (Q12809 whole entry): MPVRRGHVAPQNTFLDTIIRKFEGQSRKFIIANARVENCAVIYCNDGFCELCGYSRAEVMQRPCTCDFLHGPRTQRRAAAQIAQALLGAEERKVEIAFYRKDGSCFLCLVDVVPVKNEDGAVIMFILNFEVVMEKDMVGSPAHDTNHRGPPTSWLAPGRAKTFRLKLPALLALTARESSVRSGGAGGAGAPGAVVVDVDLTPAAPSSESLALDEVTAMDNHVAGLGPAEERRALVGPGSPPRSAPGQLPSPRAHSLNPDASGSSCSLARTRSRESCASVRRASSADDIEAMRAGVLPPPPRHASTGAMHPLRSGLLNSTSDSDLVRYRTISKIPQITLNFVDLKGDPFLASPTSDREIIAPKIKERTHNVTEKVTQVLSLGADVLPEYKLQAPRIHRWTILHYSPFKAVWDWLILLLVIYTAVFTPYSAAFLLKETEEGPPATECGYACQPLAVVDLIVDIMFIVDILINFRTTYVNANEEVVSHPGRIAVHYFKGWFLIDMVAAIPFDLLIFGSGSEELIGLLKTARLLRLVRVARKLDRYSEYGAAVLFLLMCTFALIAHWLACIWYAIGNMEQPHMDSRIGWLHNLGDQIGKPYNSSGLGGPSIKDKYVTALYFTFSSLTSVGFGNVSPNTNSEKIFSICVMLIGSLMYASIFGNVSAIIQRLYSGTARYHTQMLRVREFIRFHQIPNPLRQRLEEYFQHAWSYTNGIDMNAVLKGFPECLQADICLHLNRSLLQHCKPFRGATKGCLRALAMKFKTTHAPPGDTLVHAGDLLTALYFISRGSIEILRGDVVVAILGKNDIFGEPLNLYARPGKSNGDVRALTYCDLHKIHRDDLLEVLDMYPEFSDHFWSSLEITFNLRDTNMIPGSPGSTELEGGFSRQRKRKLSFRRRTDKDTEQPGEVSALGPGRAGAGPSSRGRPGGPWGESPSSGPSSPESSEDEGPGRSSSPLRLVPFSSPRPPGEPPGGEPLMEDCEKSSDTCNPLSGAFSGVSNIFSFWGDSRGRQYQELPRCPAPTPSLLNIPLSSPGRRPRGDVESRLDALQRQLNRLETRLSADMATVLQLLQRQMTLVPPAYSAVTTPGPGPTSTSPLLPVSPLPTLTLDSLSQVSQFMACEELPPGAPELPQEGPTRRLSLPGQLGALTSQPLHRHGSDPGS

With `CCCC(=O)OCSc1ccccc1C(=O)NCCC(N)=O` [NS1040, ((2-((3-amino-3-oxopropyl)carbamoyl)phenyl)thio)methyl butyrate] the concentration at 1 h ([1]; iv, 50 mg/kg) was less than 0.1 ng/mL, the concentration at 0.75 h ([1]; po, 1000 mg/kg) was less than 0.1 ng/mL and the EC50 [2] was greater than 100 µM. For the same compound, the “selection of resistant virus” value [3] was “did not result in resistance”, the EC50 [4] was greater than 100 µM and the EC50 ([5]; read-out: PBMC/HIV-1 EC50 ± SD, Multi-drug resistant AD. MDR) was 7.21 ± 4.38 µM. It also gave an EC50 ([5]; read-out: PBMC/HIV-1 EC50 ± SD, Multi-drug resistant MDR769) of 4.77 ± 0.95 µM, an EC50 ([5]; read-out: PBMC/HIV-1 EC50 ± SD, NNRTI-resistant A17R) of 10 ± 4.78 µM and an EC50 ([5]; read-out: PBMC/HIV-1 EC50 ± SD, NNRTI-resistant N119) of 5.9 ± 1.31 µM. It also gave an EC50 ([5]; read-out: PBMC/HIV-1 EC50 ± SD, PI-resistant 144-44) of 8.38 ± 5.4 µM, an EC50 ([5]; read-out: PBMC/HIV-1 EC50 ± SD, PI-resistant 1002-60) of 3.66 ± 0.28 µM and an EC50 ([5]; read-out: PBMC/HIV-1 EC50 ± SD, PI-resistant 1022-48) of 3.45 ± 2.26 µM. The EC50 ([5]; read-out: PBMC/HIV-1 EC50 ± SD, PI-resistant 1026-60) was 3.29 ± 0.57 µM, the EC50 ([5]; read-out: PBMC/HIV-1 EC50 ± SD, PI-resistant 1064-52) was 2.62 ± 1.87 µM and the EC50 ([5]; read-out: PBMC/HIV-1 EC50 ± SD, Wild Type 92US727) was 5.58 ± 0.12 µM. The EC50 [6] was greater than 100 µM, the “inhibition of cytochrome P450 enzymes” value [7] was “neither NS1040 nor MDH-1-38 had significant inhibitory activity” and the “fold decrease in potency” value ([8]; in the presence of 50% human AB serum) was roughly 4.5 fold. For the same compound, the “fold decrease in potency” value ([8]; in the presence of HSA (10 mg/mL)) was “did not exhibit a significant decrease in potency”, the “fold less effective than MDH-1-38 at reducing cell to cell HIV transmission” value [9] was “approximately 3 fold” and the RT ([9]; Passage 1, 2 μM) was 27 cpm. For the same compound, the TCID50/mL ([9]; Passage 1, 2 μM) was 0 TCID50/mL, the p24 ([9]; Passage 1, 2 μM) was 725 pg/mL and the RT ([9]; Passage 2, 2 μM) was 1063 cpm. For the same compound, the p24 ([9]; Passage 2, 2 μM) was 85,803 pg/mL, the RT ([9]; Passage 3, 2 μM) was 7036 cpm and the TCID50/mL ([9]; Passage 3, 2 μM) was 1.31 × 10^4 TCID50/mL. The p24 ([9]; Passage 3, 2 μM) was 1,570,937 pg/mL, the EC50 [10] was greater than 100 µM and the CC50 [11] was greater than 216 µM. The EC50 ([12]; Human immunodeficiency virus 1, read-out: Mean EC50 ± SD, AZT- and NNRTI-resistant, RT 4xAZT/L100I) was 3.54 ± 2.02 µM, the EC50 ([12]; Human immunodeficiency virus 1, read-out: Mean EC50 ± SD, AZT- and NNRTI-resistant, RT 4xAZT/Y181C) was 5.24 ± 0.18 µM and the EC50 ([12]; Human immunodeficiency virus 1, read-out: Mean EC50 ± SD, AZT-resistant, RT 4xAZT (D67N/K70R/T215Y/K219Q)) was 4.24 ± 0.91 µM. It also gave an EC50 ([12]; Human immunodeficiency virus 1, read-out: Mean EC50 ± SD, Atazanavir-resistant, PR I50L) of 1.27 ± 0.19 µM, an EC50 ([12]; Human immunodeficiency virus 1, read-out: Mean EC50 ± SD, Didanosine-resistant, RT L74V) of 4.59 ± 0.61 µM and an EC50 ([12]; Human immunodeficiency virus 1, read-out: Mean EC50 ± SD, Enfuviritide-resistant, Env V38A/N126K) of 5.48 ± 0.01 µM. The EC50 ([12]; Human immunodeficiency virus 1, read-out: Mean EC50 ± SD, Indinavir-, Ritonavir-resistant, PR I84V) was 3.33 ± 0.44 µM, the EC50 ([12]; Human immunodeficiency virus 1, read-out: Mean EC50 ± SD, Indinavir-, Ritonavir-resistant, PR V82A) was 6.73 ± 1.06 µM and the EC50 ([12]; Human immunodeficiency virus 1, read-out: Mean EC50 ± SD, Indinavir-, Ritonavir-resistant, PR V82F/I84V) was 3.52 ± 1.7 µM. The EC50 ([12]; Human immunodeficiency virus 1, read-out: Mean EC50 ± SD, Lamivudine-resistant, RT M184V) was 3.5 ± 1.1 µM, the EC50 ([12]; Human immunodeficiency virus 1, read-out: Mean EC50 ± SD, NNRTI-resistant, RT K103N/Y181C) was 5.19 ± 0.06 µM and the EC50 ([12]; Human immunodeficiency virus 1, read-out: Mean EC50 ± SD, NNRTI-resistant, RT K103N) was 5.02 ± 0.14 µM. For the same compound, the EC50 ([12]; Human immunodeficiency virus 1, read-out: Mean EC50 ± SD, NNRTI-resistant, RT L100I) was 1.61 ± 0.41 µM, the EC50 ([12]; Human immunodeficiency virus 1, read-out: Mean EC50 ± SD, NNRTI-resistant, RT V106A) was 4.07 ± 0.78 µM and the EC50 ([12]; Human immunodeficiency virus 1, read-out: Mean EC50 ± SD, NNRTI-resistant, RT V108I) was 4.7 ± 0.17 µM. It also gave an EC50 ([12]; Human immunodeficiency virus 1, read-out: Mean EC50 ± SD, NNRTI-resistant, RT V179D) of 5.01 ± 0.31 µM, an EC50 ([12]; Human immunodeficiency virus 1, read-out: Mean EC50 ± SD, NNRTI-resistant, RT Y181C) of 4.52 ± 1.07 µM and an EC50 ([12]; Human immunodeficiency virus 1, read-out: Mean EC50 ± SD, NNRTI-resistant, RT Y188C) of 4.72 ± 0.55 µM. It also gave an EC50 ([12]; Human immunodeficiency virus 1, read-out: Mean EC50 ± SD, Raltegravir-resistant, IN Q148H/G140S) of 4.16 ± 0.26 µM, an EC50 ([12]; Human immunodeficiency virus 1, read-out: Mean EC50 ± SD, Saquinavir-resistant, PR G48V/L90M) of 1.1 ± 0.32 µM and an EC50 ([12]; Human immunodeficiency virus 1, read-out: Mean EC50 ± SD, Tenofovir-resistant, RT K65R) of 5.21 ± 0.08 µM. For the same compound, the “change in antiviral activity with serum protein additives” value [13] was “no significant change in antiviral activity”, the “non-toxic up to high test concentration” value [14] was greater than 100 µM and the EC50 [15] was greater than 100 µM. It also gave a mean synergy volume ([16]; in combination with amprenavir) of 111 ± 27.8 μM^2%, a mean synergy volume ([16]; in combination with enfuviritide) of 115 ± 39.5 μM^2% and a mean synergy volume ([16]; in combination with lamivudine) of 180 ± 128 μM^2%. For the same compound, the mean synergy volume ([16]; in combination with lopinavir) was 212 ± 62.2 μM^2%, the mean synergy volume ([16]; in combination with nelfinavir) was 282 ± 61.5 μM^2% and the mean synergy volume ([16]; in combination with ritonavir) was 143 ± 33.5 μM^2%. The mean synergy volume ([16]; in combination with stavudine) was 110 ± 68 μM^2%, the RT ([17]; Passage 1, 5 μM) was 222 cpm and the TCID50/mL ([17]; Passage 1, 5 μM) was 4.18 × 10^2 TCID50/mL. For the same compound, the p24 ([17]; Passage 1, 5 μM) was 766 pg/mL, the RT ([17]; Passage 2, 5 μM) was 595 cpm and the TCID50/mL ([17]; Passage 2, 5 μM) was 6.86 × 10^3 TCID50/mL. For the same compound, the p24 ([17]; Passage 2, 5 μM) was 1731 pg/mL, the RT ([17]; Passage 3, 5 μM) was 9728 cpm and the TCID50/mL ([17]; Passage 3, 5 μM) was 6.52 × 10^4 TCID50/mL. For the same compound, the p24 ([17]; Passage 3, 5 μM) was 61,967 pg/mL and the “hERG test for cardiotoxicity” value [18] was “negative”.
